pIC50, pKi: −log10 of the molar value. One block for each compound: values may come before it.
How the values were obtained:
[1] = system: Folylpolyglutamate synthase (Mus musculus); assay: Inhibition of Folyl-polyglutamate synthase from mouse liver; set-up: concentration or dose not given beside the values; conditions: concentration not given here
[2] = biological target: T1, Dihydrofolate reductase (Mus musculus, UniProt P00375); assay: Inhibition of dihydrofolate reductase (DHFR) in mouse L1210 leukemia cells; format: cell-based
T1 sequence (P00375 whole entry): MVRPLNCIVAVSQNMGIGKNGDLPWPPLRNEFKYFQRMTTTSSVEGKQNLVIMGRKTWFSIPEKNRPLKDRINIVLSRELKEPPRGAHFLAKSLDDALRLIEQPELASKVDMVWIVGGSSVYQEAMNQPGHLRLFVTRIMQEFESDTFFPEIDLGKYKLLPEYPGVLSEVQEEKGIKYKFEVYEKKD

[3] = organism: Mus musculus; assay: (§1) Inhibition of Folyl-polyglutamate synthase from mouse liver; conditions: concentration not given here
Procedure, shortened: (§2)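 Partially purified mouse liver enzyme, run at 37 °C for 1 h in Tris buffer pH 8.6 with 20 mM α-thioglycerol. The mixture held 1 mM [3H]-L-glutamic acid, 500 μM folic acid and 500 μM inhibitor. Activity is expressed as percent of untreated control. Ki,s comes from a slope replot of double-reciprocal 1/V versus 1/S plots, and was not determined where inhibition was below 30%.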

[4] = as §1
Procedure, shortened: as §2

[5] = system: L1210 ( R81); assay: (§3) Inhibition of cell growth against highly MTX- and AMT-resistant mutant L1210/R81; format: functional, cell-based; conditions: Mus musculus
[6] = system: L1210; assay: Inhibition of cell growth against cultured L1210 leukemia cells in mouse; format: functional, cell-based
[7] = system: L1210; assay: as §3; format: functional, cell-based; conditions: Mus musculus

Structure (SMILES): CN(Cc1cnc2nc(N)nc(N)c2n1)c1ccc(C(=O)NCCCS(=O)(=O)O)cc1
inhibition [1]: 18%

Structure (SMILES): CN(Cc1cnc2nc(N)nc(N)c2n1)c1ccc(C(=O)NCCS(=O)(=O)O)cc1
inhibition [1]: 22%

Structure (SMILES): Nc1nc(N)c2nc(CNc3ccc(C(=O)NC(CP(=O)(O)O)C(=O)O)cc3)cnc2n1 (stereo not given)
pIC50 [2]: 6.26
inhibition [3]: 22%
pKi [4]: 3.05
pIC50 [7]: 3.41
pIC50 [6]: 6.60

Structure (SMILES): CN(Cc1cnc2nc(N)nc(N)c2n1)c1ccc(C(=O)NCS(=O)(=O)O)cc1
inhibition [1]: 19%

Structure (SMILES): CN(Cc1cnc2nc(N)nc(N)c2n1)c1ccc(C(=O)NC(CCS(=O)(=O)O)C(=O)O)cc1 (stereo not given)
inhibition [1]: 59%

Structure (SMILES): Nc1nc(N)c2nc(CNc3ccc(C(=O)NC(CCCP(=O)(O)O)C(=O)O)cc3)cnc2n1 (stereo not given)
pIC50 [2]: 7.08
inhibition [3]: 52%
pKi [4]: 3.91
pIC50 [5]: < 3.34
pIC50 [6]: 6.92

The remaining lines, values ahead:

inhibition [1]: 26%
Structure (SMILES): CN(Cc1cnc2nc(N)nc(N)c2n1)c1ccc(C(=O)NCCCCS(=O)(=O)O)cc1

pIC50 [2]: 7.17
inhibition [3]: 44%
pKi [4]: 3.81
pIC50 [5]: < 3.55
pIC50 [6]: 6.89
Structure (SMILES): Nc1nc(N)c2nc(CNc3ccc(C(=O)NC(CCCCP(=O)(O)O)C(=O)O)cc3)cnc2n1 (stereo not given)

inhibition [1]: 77%
Structure (SMILES): Nc1nc(N)c2nc(CNc3ccc(C(=O)NC(CCS(=O)(=O)O)C(=O)O)cc3)cnc2n1 (stereo not given)

pIC50 [2]: 7.20
inhibition [3]: 100%
pKi [4]: 5.08
pIC50 [5]: 3.62
pIC50 [6]: 7.17
Structure (SMILES): Nc1nc(N)c2nc(CNc3ccc(C(=O)NC(CCP(=O)(O)O)C(=O)O)cc3)cnc2n1 (stereo not given)

inhibition [1]: 16%
Structure (SMILES): CN(Cc1cnc2nc(N)nc(N)c2n1)c1ccc(C(=O)NCCCP(=O)(O)O)cc1

inhibition [1]: 22%
Structure (SMILES): CN(Cc1cnc2nc(N)nc(N)c2n1)c1ccc(C(=O)NCCP(=O)(O)O)cc1

inhibition [1]: 53%
Structure (SMILES): CN(Cc1cnc2nc(N)nc(N)c2n1)c1ccc(C(=O)NC(CCP(=O)(O)O)C(=O)O)cc1 (stereo not given)

inhibition [1]: 9%
Structure (SMILES): CCOP(=O)(O)CCCNC(=O)c1ccc(N(C)Cc2cnc3nc(N)nc(N)c3n2)cc1

From ChEMBL document CHEMBL1124238, “Methotrexate analogues. 32. Chain extension, alpha-carboxyl deletion, and gamma-carboxyl replacement by sulfonate and phosphonate: effect on enzyme binding and cell-growth inhibition” (J Med Chem, 1988)
